In article PMC9119696 (Nature chemical biology, 2021):

Experiments:
[1] = test system: Kuramochi; experiment: 2D growth over time viability; format: cell-based; details: up to 8 days
Outline: (§1)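 Cells seeded at 500 per well (PATU-8988T: 100 per well) and dosed with test compound or DMSO the next day. Kept at 37 °C, 5% CO2, with medium and compound renewed every 48 h. One plate per time point (days 0, 2, 4, 6, 8); the day 0 plate was read before dosing. Viability measured by CellTiter-Glo luminescence.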

[2] = test system: PATU-8988T Pin1 KO cells; experiment: 2D growth over time viability; format: cell-based; details: 1 μM, up to 8 days
Outline: as §1

[3] = biological target: T1, GST-Pin1 (Homo sapiens, UniProt Q13526); experiment: Competitive fluorescence polarization; format: binding
T1 sequence (Q13526 whole entry): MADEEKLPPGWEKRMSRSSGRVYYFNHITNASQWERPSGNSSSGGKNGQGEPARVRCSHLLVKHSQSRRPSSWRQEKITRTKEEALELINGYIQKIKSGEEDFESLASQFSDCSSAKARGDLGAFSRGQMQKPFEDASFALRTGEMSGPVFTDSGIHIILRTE
Outline: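 GST-Pin1 (250 nM) preincubated 14 h at 4 °C with compound and 5 nM N-terminal fluorescein-labelled peptide probe (Bth-D-pThr-Pip-Nal). Buffer: 10 mM HEPES, 10 mM NaCl, 1% glycerol pH 7.4, 10 µg ml-1 BSA, 0.01% Tween-20, 1 mM DTT. Ki calculated from probe concentration, 85% probe bound and Pin1 concentration. Kinact from dose- and time-dependent runs. n = 3 samples ± s.e.m.; 2 experiments.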

[4] = test system: germinal center (GC) B cells; experiment: In vivo germinal center B cell evaluation; parameters: species or system mice; details: IP 40 mg kg^−1 on days 7 and 9 after NP-OVA immunization, day 11
Outline: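 WT mice immunised with NP-OVA and killed on day 11. Lymph node cells Fc-blocked with anti-CD16/32 (2 µg ml-1, 5–10 min), then stained 20–40 min with B220, FAS and CD38 antibodies. Germinal centre B cells gated as live/single B220+ CD38lo FAShi by flow cytometry. Two-tailed Student's t test.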

[5] = test system: Tg(dβh:MYCN;dβh:EGFP) zebrafish; experiment: Zebrafish MYCN neuroblastoma initiation model; format: in vivo; details: 25–100 μM in water
Outline: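 Three-day-old embryos placed five per well and exposed to DMSO or test compound in egg water. Live fish imaged for bright-field and EGFP fluorescence under identical conditions. EGFP-positive tissue area quantified from the images.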

[6] = test system: Pin1; experiment: In vivo Pin1 engagement, spleen competition pulldown; parameters: species or system mice; details: 20 mg kg^–1 oral gavage, three doses over 2 days
Outline: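 Mice dosed by oral gavage with vehicle or 10 or 20 mg kg-1, three doses over two consecutive days. Spleens harvested 4 h after the last dose, ground and lysed in HEPES pH 7.4/NaCl/glycerol/TCEP/NP-40 buffer with protease inhibitors. Lysate clarified and normalized by BCA to 2.5 µg µl-1. Competition pulldown run with a desthiobiotin-tagged probe analogue.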

[7] = test system: IMR90 lung fibroblast; experiment: IMR90 lung fibroblast viability; format: cell-based; details: IMR90 lung fibroblasts
[8] = test system: Pin1; experiment: Live cell competition pulldown; format: cell-based
Outline: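 2.5 million cells per 10-cm plate, dosed next day with DMSO or test compound (5 h, or as indicated). Cells washed in cold PBS, scraped and lysed in HEPES pH 7.4/NP-40 buffer with TCEP. Lysate (500 µg) incubated with desthiobiotin probe (1 µM, 1 h, 4 °C), then streptavidin agarose (1.5 h, 4 °C). Pin1 pulldown detected by immunoblot.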

[9] = test system: Mino B cells; experiment: RNA-seq differential expression; format: cell-based, human; details: 1 μM, 6 h
Outline: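 Mino cells grown in RPMI 1640 with 15% FBS and 1% penicillin/streptomycin at 37 °C, 5% CO2 in a humidified incubator.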

[10] = test system: PATU-8988T WT Pin1 cells; experiment: 3D Matrigel dome antiproliferative assay; format: cell-based; details: 1 μM, 9-day treatment
Outline: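 1,000 cells per Matrigel dome, one dome per well, left 15 min at 37 °C to solidify. Medium with test compound renewed every 3 days. After 9 days, 3D CellTiter-Glo was added and the plate shaken 1 h at room temperature before reading luminescence. n = 9 biological replicates per condition.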

[11] = test system: MDA-MB-468; experiment: 2D growth over time viability; format: cell-based; details: up to 8 days, 2.5 μM
Outline: as §1

[12] = test system: Th-MYCN mice tumors; experiment: Th-MYCN murine neuroblastoma model; format: in vivo
Outline: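 Tumours in TH-MYCN mice monitored weekly by palpation; mice with 4–5 mm tumours were enrolled. Groups received test compound at 40 mg kg-1 by oral gavage once or twice daily, or vehicle (5% NMP, 5% kolliphor, 20% DMSO) once daily. The twice-daily arm was capped at 56 doses. Tumour volume measured by 1 Tesla MRI under isoflurane with core temperature held at 37 °C. Two-tailed Student's t test.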

[13] = biological target: T1, GST-Pin1; experiment: Chymotrypsin-coupled PPIase activity assay; format: biochemical; details: read-out: apparent Ki (PPIase assay); measured at 12 h
Outline: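 GST-Pin1 (50 nM) preincubated with test compound for 12 h at 4 °C in 35 mM HEPES pH 7.8, 0.2 mM DTT, 0.1 mg ml-1 BSA. Chymotrypsin (final 6 mg ml-1) was added just before starting, followed by Suc-Ala-pSer-Pro-Phe-pNA substrate.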

[14] = test system: Pin1 Cys113; experiment: CITe-Id chemoproteomic cysteine profiling; format: cell-based; details: PATU-8988T cells, 100, 500, 1,000 nM, 5 h
Outline: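 Live PATU-8988T cells exposed to test compound at 100, 500 or 1,000 nM for 5 h, then lysed. Lysates co-incubated with the desthiobiotin-tagged probe (2 µM) for 18 h. Probe-labelled cysteines were identified and quantified proteome-wide for dose-dependent competition.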

[15] = test system: PC3; experiment: 2D growth over time viability; format: cell-based; details: up to 8 days
Outline: as §1

[16] = test system: WT PATU-8988T cells; experiment: 2D growth over time viability; format: cell-based; details: 1 μM, 6 and 8 days
Outline: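 PATU-8988T cells plated at 100 per well (other lines 500), with one plate per time point (days 0, 2, 4, 6, 8). Treated the day after plating with DMSO or compound and held at 37 °C, 5% CO2. Medium plus fresh compound replaced every 48 h. CellTiter-Glo luminescence read; day 0 read before treatment. Values divided by mean day 0 reading; n = 3 biological replicates.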

[17] = dose- and time-dependent FP assay

CC(C)(C)CN(C(=O)CCl)C1CCS(=O)(=O)C1 (stereo not shown) [Sulfopin]
antiproliferative effect (growth over time) [1]: only slight effects | effect on cellular viability [2]: no significant effect on viability | Kinact [3, 17]: 0.03 min⁻¹ | second-order rate constant (Kinact/Ki) [3, 17]: 84 M⁻¹ s⁻¹ | Ki ([3]; read-out: apparent Ki (FP assay), after 14 h incubation): 17 nM | proportion of GC B cells compared to vehicle [4]: 1.34 fold | neuroblastoma-initiating hyperplasia [5]: significantly suppressed | toxicity in zebrafish embryos [5]: no evidence of toxicity was observed | in vivo Pin1 engagement in spleen [6]: Effective Pin1 engagement was observed in three out of three mice | no toxicity up to (IMR90 viability) [7]: > 25 µM | time to complete Pin1 engagement ([8]; 1-μM treatment, PATU-8988T cells): ≤ 4 h | concentration fully engaging Pin1 ([8]; HCT116 cells, 5 h): 0.5 µM | concentration of maximal Pin1 engagement ([8]; PATU-8988T and HCT116 cells, 5 h): 0.5 to 1 µM | concentration fully engaging Pin1 ([8]; PATU-8988T cells, 5 h): 1 µM | Pin1 engagement after 72 h ([8]; PATU-8988T or HCT116 cells, 72 h): > 50% | number of genes significantly downregulated [9]: 206 | antiproliferative activity in 3D Matrigel domes [10]: modest antiproliferative activity | antiproliferative effect (growth over time) [11]: most pronounced sensitivity | average increase in survival ([12]; 40 mg kg^−1 BID oral gavage): 28 days | mice with actual reduction in tumor size (MRI) ([12]; 40 mg kg^−1 BID, 7-day treatment, n = 6): five out of six | average increase in survival ([12]; 40 mg kg^−1 QD oral gavage): 10 days | Ki [13]: 211 nM | cysteines with dose-dependent competition (of 162 labeled by Sulfopin-DTB) [14]: only Pin1 Cys113 | antiproliferative effect (growth over time) [15]: only slight effects | effect on cellular viability [16]: significant effect on cellular viability after 6 and 8 days
